Experimental data gathered from unrelated publications.
Lines come from different studies, so protocols differ.

The MIC of `CS(=O)(=O)c1ccc(/C=C/c2nc3ccccc3c(=O)n2-c2cccc(C(=O)O)c2)cc1` is reported as > 128 µg/mL (Enterococcus faecium; microbial growth, broth dilution; NCTC7171).
With `Cl.NCCc1ccc(Oc2ccc(-c3noc(-c4ccc(O)cc4)n3)cc2)cc1` the MIC was 4 µg/mL (Enterococcus faecium; microbial growth, broth dilution; 24 h).
`CCn1c(-c2nonc2N)nc2c(C#CC(C)(C)O)ncc(OC3CCNCC3)c21` gave an IC50 of 7.3 µM (Plasmodium berghei; parasite growth, luciferase; human; liver stage).
With `CNCCc1ccc(Oc2ccc(-c3noc(-c4ccc(O)cc4)n3)cc2)cc1.Cl` the MIC was 4 µg/mL (Enterococcus faecium; microbial growth, broth dilution; 24 h).
`COc1cccc(-n2ncc3c(N/N=C/c4ccc(C(=O)NCCN(C)C)cc4)ncnc32)c1` has an EC50 of 0.251 µM (Trypanosoma brucei; parasite growth).
For `C[C@@H]1[C@H](O)[C@@H](C)/C=C/C=C/C=C/C=C/C=C/C=C/C=C/[C@H](O[C@@H]2O[C@H](C)[C@@H](O)[C@H](N)[C@@H]2O)C[C@@H]2O[C@](O)(C[C@@H](O)C[C@@H](O)[C@H](O)CC[C@@H](O)C[C@@H](O)CC(=O)O[C@H]1C)C[C@H](O)[C@H]2C(=O)O`, the IC50 was 0.32 µg/mL (Candida albicans; microbial growth; ATCC90028).
The MIC of `N#Cc1ccc(/C=C/c2nc3ccccc3c(=O)n2-c2cccc(C(=O)NCc3cccnc3)c2)cc1` is reported as > 128 µg/mL (Enterococcus faecium; microbial growth, broth dilution; NCTC7171).
The EC50 of `NS(=O)(=O)c1ccc(N/N=C2\C(=O)Nc3ccc4ncccc4c32)cc1` is reported as 0.0794 µM (Trypanosoma brucei; parasite growth).
For `CC(=O)NCc1cccc(-n2c(/C=C/c3ccc(C#N)cc3)nc3ccccc3c2=O)c1`, the MIC was > 128 µg/mL (Enterococcus faecium; microbial growth, broth dilution; NCTC7171).
The EC50 of `COc1cc(/C=N/Nc2ncnc3c2cnn3C(C)C)ccc1O` is reported as 1 µM (Trypanosoma brucei; parasite growth).
`Cl.NCc1ccccc1Oc1ccc(-c2noc(-c3ccc(O)cc3)n2)cc1` gave an MIC of 8 µg/mL (Enterococcus faecium; microbial growth, broth dilution; 24 h).
For `CN(c1ccc(NC(=O)Nc2c(Cl)cccc2Cl)cc1)c1ccnc(Nc2cccc(CS(C)(=O)=O)c2)n1`, the EC50 was 7.94 µM (Trypanosoma brucei; parasite growth).
`CCCCCCCCCCCCCC(O)CC(O)CO` (stereo not shown) has an IC50 of > 200 µg/mL (Mycobacterium intracellulare; microbial growth, resazurin; ATCC23068).
The IC50 of `CC1=C(C(=O)Nc2cc3cn[nH]c3cc2F)C(c2ccc(C(F)(F)F)cc2)CC(=O)N1` (stereo not shown) is reported as 4.7 µM (Plasmodium berghei; parasite growth, luciferase; human; liver stage).
`CC1=C(C(=O)Nc2ccc3[nH]ncc3c2)C(c2ccc(F)cc2)NC(c2ccc(C(F)(F)F)nc2)=N1` (stereo not shown) gave an EC50 of 5.01 µM (Trypanosoma brucei; parasite growth).
`CC(=O)OCC#Cc1ccc(/C=C/c2nc3ccccc3c(=O)n2-c2cccc(C(=O)O)c2)cc1` has an MIC of > 128 µg/mL (Enterococcus faecium; microbial growth, broth dilution; NCTC7171).
`O=C(Nc1ccc(Oc2ccc3nc(NC(=O)c4ccco4)[nH]c3c2)cc1)Nc1cc(C(F)(F)F)ccc1F` has an EC50 of 2.51 µM (Trypanosoma brucei; parasite growth).
The MIC of `O=c1c2cnccc2nc(/C=C/c2ccc(F)cc2)n1-c1cccc(O)c1` is reported as > 128 µg/mL (Enterococcus faecium; microbial growth, broth dilution; NCTC7171).
`O=C(O)c1cn(C2CC2)c2cc(N3CCNCC3)c(F)cc2c1=O` gave an IC50 of 0.3 µg/mL (Mycobacterium intracellulare; microbial growth; ATCC23068).
